From ChEMBL document CHEMBL4400568, “The design of 1,4-naphthoquinone derivatives and mechanisms underlying apoptosis induction through ROS-dependent MAPK/Akt/STAT3 pathways in human lung cancer cells” (Bioorg Med Chem, 2019)
Calls of active or inactive are those of the source. The calls are words filed in the database; no cut-off is given here.

What was measured:
NCI-H23 = experiment: Cytotoxicity against human NCI-H23 cells assessed as reduction in cell viability after 24 hrs by MTT assay; format: functional, cell-based
Summary of the method: (§1)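 Log-phase cells seeded at 1 × 10⁴ per well. Lung cancer lines (A549, NCI-H23, NCI-H460) and normal lines (IMR-90, QSG-7701, HEK-293A) each exposed to 1, 3, 10, 30 and 100 μM for 24 h. MTT (5 mg/mL stock) added for 2 h at 37°C, formazan dissolved in DMSO, absorbance read at 490 nm. Three independent experiments, mean ± SD.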

A549 [1] = experiment: Cytotoxicity against human A549 cells assessed as reduction in cell viability after 24 hrs by MTT assay; format: functional, cell-based; settings: A549, 24 h; summary of the method: as §1
A549 [2] = experiment: Induction of apoptosis in human A549 cells assessed as nuclear condensation at 3 uM by Annexin V-FITC/propidium iodide staining-based flow cytometric analysis; format: functional, cell-based; settings: TDE = time-dependent effect
Summary of the method: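 A549 cells seeded at 1 × 10⁵ cells/well, exposed to 3 μM for 3, 6, 12 and 24 h. Then incubated in binding buffer and stained with Annexin V-FITC and PI for 20 min in the dark. Apoptotic cells were scored by fluorescence microscopy and flow cytometry. Three independent experiments, mean ± SD.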

A549 [3] = experiment: Induction of apoptosis in human A549 cells assessed as late apoptotic cells at 3 uM after 3 hrs by Annexin V-FITC/propidium iodide staining-based flow cytometric analysis (reference value: 4.52%); format: functional
A549 [4] = experiment: Induction of apoptosis in human A549 cells assessed as early apoptotic cells at 3 uM after 6 hrs by Annexin V-FITC/propidium iodide staining-based flow cytometric analysis (reference value: 2.73%); format: functional
A549 [5] = experiment: Induction of apoptosis in human A549 cells assessed as late apoptotic cells at 3 uM after 6 hrs by Annexin V-FITC/propidium iodide staining-based flow cytometric analysis (reference value: 4.52%); format: functional
A549 [6] = experiment: Induction of apoptosis in human A549 cells assessed as late apoptotic cells at 3 uM after 12 hrs by Annexin V-FITC/propidium iodide staining-based flow cytometric analysis (reference value: 4.52%); format: functional
A549 [7] = experiment: Cell cycle arrest in human A549 cells assessed as accumulation of cells at G1 phase at 3 uM after 3 hrs by propidium iodide staining-based flow cytometric analysis (reference value: 57.65%); format: functional
A549 [8] = experiment: Cell cycle arrest in human A549 cells assessed as accumulation of cells at G2 phase at 3 uM after 6 hrs by propidium iodide staining-based flow cytometric analysis (reference value: 24.02%); format: functional
A549 [9] = experiment: Cell cycle arrest in human A549 cells assessed as increase in p21 levels at 3 uM by Western blot analysis; format: functional, cell-based; settings: TDE = time-dependent effect
Summary of the method: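 A549 cells exposed to 3 μM for 3, 6, 12 or 24 h; where NAC is used, 10 mM NAC is added 30 min before 24 h treatment. Lysate protein (30 μg) is run on 12% SDS-PAGE, blotted to nitrocellulose, blocked in 5% milk, primary antibody overnight at 4°C, then HRP anti-IgG. β-actin loading control; densitometry; three independent experiments, mean ± SD.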

[10] = target: c-Jun N-terminal kinase, JNK (Homo sapiens) (UniProt P45983+P53779+P45984); experiment: Modulation of JNK in human A549 cells assessed as decrease in STAT3 phosphorylation measured after 24 hrs in presence of JNK inhibitor SP600125 by Western blot analysis; format: cell-based
Summary of the method: (§2)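 A549 cells pre-incubated for 30 min with 12.1 μM kinase inhibitor: SB203580 (p38), SP600125 (JNK), FR180204 (ERK) or LY10249 (Akt). Compound treatment followed for 24 h. Lysates (30 μg protein) analysed by 12% SDS-PAGE and nitrocellulose immunoblot with HRP detection. Three independent experiments, mean ± SD.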

A549 [11] = experiment: Modulation of ERK in human A549 cells assessed as increase in cleaved caspase-3 measured after 24 hrs in presence of ERK inhibitor-FR180204 by Western blot analysis; format: cell-based; summary of the method: as §2
A549 [12] = experiment: Induction of ROS generation in human A549 cells assessed as intracellular ROS level at 3 uM after 3 hrs by DCFH-DA staining-based flow cytometric analysis (reference value: 51.8%); format: functional
Summary of the method: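 A549 cells loaded with DCFH-DA (10 μM per legend) for 30 min, then exposed to 3 μM at 37°C for 3, 6, 12 or 24 h. After two PBS washes, intracellular fluorescence is quantified by flow cytometry. Three independent experiments, mean ± SD.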

A549 [13] = experiment: Inhibition of ERK phosphorylation in human A549 cells at 3 uM after 24 hrs in presence of NAC by Western blot analysis; format: cell-based
Summary of the method: (§3)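 A549 cells pretreated with 10 mM NAC for 30 min, then exposed to compound for 24 h. Lysate protein (30 μg) resolved on 12% SDS-PAGE and transferred to nitrocellulose. Probed with primary antibodies overnight at 4°C, then HRP secondary. Band densities from three independent experiments, mean ± SD.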

[14] = target: RAC-alpha serine/threonine-protein kinase (Homo sapiens) (UniProt P31749); experiment: Inhibition of AKT phosphorylation in human A549 cells at 3 uM measured after 24 hrs in presence of NAC by Western blot analysis; format: cell-based; summary of the method: as §3
Sequence of RAC-alpha serine/threonine-protein kinase (Homo sapiens) (P31749 whole entry): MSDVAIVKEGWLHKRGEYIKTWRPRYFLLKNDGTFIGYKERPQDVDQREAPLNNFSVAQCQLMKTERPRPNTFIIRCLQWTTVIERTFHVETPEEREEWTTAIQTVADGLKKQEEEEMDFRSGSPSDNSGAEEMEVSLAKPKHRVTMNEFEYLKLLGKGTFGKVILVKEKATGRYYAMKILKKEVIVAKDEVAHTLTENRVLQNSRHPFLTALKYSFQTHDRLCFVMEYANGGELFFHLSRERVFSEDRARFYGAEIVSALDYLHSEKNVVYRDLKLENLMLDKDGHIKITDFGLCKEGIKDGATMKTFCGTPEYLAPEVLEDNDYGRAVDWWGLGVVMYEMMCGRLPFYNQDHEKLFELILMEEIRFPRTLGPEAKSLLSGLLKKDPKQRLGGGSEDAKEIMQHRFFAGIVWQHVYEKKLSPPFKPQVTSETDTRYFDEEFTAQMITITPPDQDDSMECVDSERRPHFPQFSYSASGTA

| SMILES | Activity (NCI-H23) | IC50 (A549 [1]) | Activity (A549 [2]) | Activity (A549 [3]) | Activity (A549 [4]) | Activity (A549 [5]) | Activity (A549 [6]) | Activity (A549 [7]) | Activity (A549 [8]) | Activity (A549 [9]) | Activity [10] | Activity (A549 [11]) | Activity (A549 [12]) | inhibition (A549 [13]) | inhibition [14] |
| --- | --- | --- | --- | --- | --- | --- | --- | --- | --- | --- | --- | --- | --- | --- | --- |
| CCCCCCCCCS(=O)(=O)C12OC1C(=O)c1c(OC)ccc(OC)c1C2=O (stereo not given) | Active | 7.54 µM | Tde | 5.43% | 14.47% | 6.43% | 7.87% | 61.21% | 22.02% | Tde | inactive | Active | 52.52% | inactive | inactive |
| CCCS(=O)(=O)C12OC1C(=O)c1c(OC)ccc(OC)c1C2=O (stereo not given) | Active | 2.59 µM | Tde | 5.11% | 16.31% | 7.11% | 0.2% | 60.85% | 18.26% | Tde | inactive | Active | 57.9% | inactive | inactive |
